Screening results (PubChem)
Shown are actives, neighbours in structure and some others; about 1.2% of the full set was active somewhere.
PERK inh – block of dimerizer-induced PERK translation repression, primary screen, PERK inhibitor project, CHO PERK-DD cells, SEAP luminescence, HTS; Eukaryotic translation initiation factor 2-alpha kinase 3 (Homo sapiens), Q9NZJ5; CHO PERK-DD fusion, SEAP luminescence translation reporter; inhibition, % at 5.6 µM; 220,000 tested, 0.17% active;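 active = inhibition above the mean inhibition of all tested compounds plus 3 SD, set separately per screening campaign, cut at about 2.9% in these data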;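 also: PERK kinase domain activated by AP20187 dimerizer at 100 nM; 0% = DMSO with dimerizer and 100% = rapamycin at 8.4 µM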
Autophagy HCS – autophagy modulators in MEF cells, primary screen, imaging, high-content, MEF GFP-LC3. 190,000 tested, 0.98% active. MEF GFP-LC3 puncta imaging; test concentration mostly 10 µM. calls only at 10 µM (by protocol);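 active = percentage of spot-positive cells more than 3 SD above its plate mean, without a fluorescence outlier flag or 80% toxicity; inconclusive = no clear call, values can overlap the other calls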;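 also: spot-positive cell cutoff set from DMSO-treated cells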
Tb hexokinase – Trypanosoma brucei hexokinase 1 inhibitors, primary screen, biochemical, G6PDH-coupled NADH absorbance, MLSCN library | hexokinase 1 [Trypanosoma brucei] | recombinant TbHK1, G6PDH-coupled NADH A340 | inhibition, % at 10 µM | 220,000 tested, 0.11% active;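 active = inhibition of 50% or more in the single-dose primary screen; inactive = inhibition below 50%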
HSV augment – enhancers of HSV replication in host cells, fold increase, host cell viability. HSV replication augmentation in cells. maximum fold increase. 220,000 tested, 0.005% active; in the data active = maximum fold increase above about 1.5; inconclusive = no clear call, values can overlap the other calls; tested in PC3 cells
HKDC1 inh – HKDC1 hexokinase inhibitors, primary screen, biochemical, fluorescence, uHTS; 340,000 tested, 0.16% active; recombinant HKDC1, G6PDH/diaphorase resazurin coupled fluorescence; inhibition, % at 20 µM; Q2TB90;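 active = inhibition above about 35% when tested at 20 µM, limit read from the data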;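 also: plate controls were DMSO wells with enzyme for no effect and DMSO wells lacking enzyme for full effect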
Target sequence (Q2TB90 whole entry, looked up): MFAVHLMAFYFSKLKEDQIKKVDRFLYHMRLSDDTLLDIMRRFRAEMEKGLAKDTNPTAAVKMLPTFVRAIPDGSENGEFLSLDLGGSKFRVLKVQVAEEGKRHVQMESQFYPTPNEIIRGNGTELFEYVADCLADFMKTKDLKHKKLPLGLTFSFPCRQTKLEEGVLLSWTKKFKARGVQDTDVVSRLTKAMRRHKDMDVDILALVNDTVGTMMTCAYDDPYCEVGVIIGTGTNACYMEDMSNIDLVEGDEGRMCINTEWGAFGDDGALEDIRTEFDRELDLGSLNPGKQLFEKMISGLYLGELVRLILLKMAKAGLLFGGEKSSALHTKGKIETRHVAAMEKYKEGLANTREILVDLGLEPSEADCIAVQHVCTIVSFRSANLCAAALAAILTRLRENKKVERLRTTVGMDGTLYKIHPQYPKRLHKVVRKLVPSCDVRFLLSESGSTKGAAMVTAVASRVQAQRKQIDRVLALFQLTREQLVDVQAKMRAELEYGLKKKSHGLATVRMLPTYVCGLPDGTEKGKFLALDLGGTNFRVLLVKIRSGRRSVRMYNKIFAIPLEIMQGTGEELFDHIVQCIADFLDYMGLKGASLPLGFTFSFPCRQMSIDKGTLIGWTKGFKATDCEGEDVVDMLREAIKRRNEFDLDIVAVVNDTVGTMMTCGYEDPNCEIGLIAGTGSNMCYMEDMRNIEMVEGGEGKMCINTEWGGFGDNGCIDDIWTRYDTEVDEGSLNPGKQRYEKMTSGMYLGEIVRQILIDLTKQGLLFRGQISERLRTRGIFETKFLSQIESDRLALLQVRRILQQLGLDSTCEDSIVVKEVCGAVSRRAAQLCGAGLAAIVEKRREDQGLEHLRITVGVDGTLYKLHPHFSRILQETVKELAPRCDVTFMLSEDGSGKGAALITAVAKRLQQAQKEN
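Incubation: 90 min at room temperature in dark / Material: recombinant HKDC1 (HK5) hexokinase enzyme, produced in-house / Quantity: enzyme 5 µg/mL final / Compound: one dose of 20 µM, 1% DMSO / Reagent: glucose and ATP substrates / Buffer or medium: Tris pH 8.0 buffer with MgCl2, Tween-20, BSA, BME / Technique: resorufin fluorescence at 613 nm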
Dynein transport – inhibitors of GR-EGFP nuclear translocation, primary screen, dynein cargo transport inhibitor project, imaging, high-content, 3617.4 mouse cells; test concentration mostly 20 µM; stimulated with dexamethasone, 1 µM; active compounds read low; z-score, hits read low; 220,000 tested, 0.47% active;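 active = plate z-score of nuclear minus cytoplasmic receptor signal below a set negative limit, without overly bright fluorescence or cell loss, cut at about -3.5 in these data, passing the limit was not always enough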;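 also: z-score of nuclear minus cytoplasmic ring GR-EGFP intensity difference per well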
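Buffer or medium: tet-free, stripped-serum medium; reagent: dexamethasone at 1.0 µM final, 30 min; incubation: 48 h induction, 1 h compound, 30 min dex at 37 °C; measured by: formaldehyde fixation, Hoechst nuclear stain, 10x automated fluorescence imaging; read-out: nuclear-to-cytoplasmic GR-EGFP distribution per well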
An asterisk follows results filed as active; i = inactive; u = inconclusive; x = no result shown; + = active, no number.

SMILES	PERK inh	Autophagy HCS	Tb hexokinase	HSV augment	HKDC1 inh	Dynein transport
COc1cc(C2Nc3cccc4cccc(c34)N2)cc(OC)c1O	0	+	-27	i	14	-3.7*
COCCN(C(=O)COC(=O)Cc1coc2cc3c(cc12)CCC3)c1c(N)n(Cc2ccccc2)c(=O)[nH]c1=O	x	x	x	x	-4	x
CCN(CC(=O)Nc1c(F)cccc1F)C(=O)c1ccc(C#N)cc1	x	x	x	x	-1	x
CCCCNc1cc(C)nc(NCc2ccccc2)n1	-2	+	10	i	-11	-0.56
Cc1ccnc(Sc2ccc([N+](=O)[O-])cc2[N+](=O)[O-])n1	-1	i	-19	i	1	-4.8*
O=C(Nc1ccc([N+](=O)[O-])cc1)c1cc(-c2ccccn2)nc2c(Cl)cccc12	0	+	2	i	2	-0.49
CCOc1ccccc1NC(=O)N1C2CCCC1CC(NC(=O)C1CC1)C2 (configuration not stated)	0	+	5	i	-3	0.46
C=CCn1c(SCC(=O)N(C)c2c(N)n(Cc3ccccc3)c(=O)[nH]c2=O)nnc1-c1ccccc1OC	x	x	x	x	-2	x
O=C(c1ccc2nc[nH]c2c1)N1CCN(c2ncc(C(F)(F)F)cc2Cl)CC1	x	x	x	x	3	x
CC(NC(=O)CCN1C(=O)c2ccccc2C1=O)c1ccccc1 (configuration not stated)	x	x	x	x	-4	x
CCN1/C(=C/c2ccc3cc(C)cc(C)c3[n+]2CC)Sc2cc(C)ccc21	0	u	20	x	7	6.9
O=C1NC(=Nc2ccc(F)cc2)CS1	0	+	-10	i	-4	1.7
O=C(CN1C(=O)COc2ccc(S(=O)(=O)N3CCOCC3)cc21)NCc1ccccn1	3.5*	x	-6	i	0	-0.78
CN1/C(=C\C=C2/C(=O)Oc3ccccc3C2=O)C(C)(C)c2ccccc21	-1	+	1	u	5	-2.1
O=C(NCc1ccccc1)c1noc2c1CCCCC2	0	+	-5	i	0	-0.038
NS(=O)(=O)c1ccc(NC(=O)CSc2nc3c(cnn3-c3ccccn3)c(=O)[nH]2)cc1	x	x	x	x	-3	x
CCN1C(=O)CC(N2CCOCC2)C1=O (configuration not stated)	3.0*	i	0	i	-5	0.15
C#CCN1C(=O)S/C(=C/C=C/c2ccc(N(C)C)cc2)C1=O	1	+	24	u	-6	-0.77
CCn1c(=O)cc(SCC(=O)NCc2ccc(C)o2)c2ccccc21	0	i	-10	i	-3	-0.48
COc1ccc2nc3sc(C(=O)NCc4cccs4)c(N)c3cc2c1	0	+	-3	i	x	-0.098
CCN(CC)CC(=O)Nc1ccc(-c2nc3cc(NC(=O)CN(CC)CC)ccc3o2)cc1	0	i	-33	i	1	0.63
COc1ccc(NC(=O)CSc2ccc3c4c(cccc24)C(=O)c2ccccc2-3)cc1	1	+	20	x	2	-2.2
CC(NC=C1C(=O)OC(C)(C)OC1=O)C(=O)O (configuration not stated)	3.3*	i	-5	i	-10	0.44
CCN(C[C@H]1N[C@@](C)(C(=O)OC)[C@H]2C(=O)N(C)C(=O)[C@@H]12)C(=O)c1ccc(C(C)(C)C)cc1	x	x	x	x	-1	x
CCOC(=O)c1c(C)[nH]c(C(=O)OCC(=O)Nc2cc(C)c(Cl)cc2OC)c1C	1	+	-2	i	-4	-0.29
SMILES	PERK inh	Autophagy HCS	Tb hexokinase	HSV augment	HKDC1 inh	Dynein transport
CCCN1C(=O)/C(=C\C=C2\N(CC)c3ccccc3C2(C)C)SC1=S	1	+	-7	u	-5	-1.9
O=C(O)CC1Cc2ccccc2C1C(=O)O (configuration not stated)	x	x	x	x	-4	x
Cc1ccc(S(=O)(=O)CC(CN2CCOCC2)N2CCOCC2)cc1 (configuration not stated)	0	i	8	i	-10	-0.0035
Cc1ccc(-c2nc3ccccc3nc2-c2ccccc2)cc1	x	x	x	x	-1	x
CCc1ccc(NC(=O)C(CC)Sc2nc3cc4c(cc3c(=O)n2Cc2ccco2)OCO4)cc1 (configuration not stated)	0	+	23	i	-9	-0.45
CC(=O)N1CCN(CC(=O)Nc2cc([N+](=O)[O-])ccc2Cl)CC1	-1	i	-21	i	-6	-1.1
Cc1ccc([N+](=O)[O-])cc1S(=O)(=O)Nc1ccc(C(=O)N(C)C)cc1	0	+	3	i	2	2.2
S=c1nc(-c2ccccc2)[nH]c2ccccc12	-1	i	-11	i	-6	-0.28
Cn1nnnc1SCCNCc1cccnc1	3.2*	i	2	i	0	1.7
COc1ccc(OC)c(NC(=O)c2sc3nc(Cc4ccccc4)cc(C(F)(F)F)c3c2N)c1	1	+	-20	i	-13	2
Oc1ccc(Cl)cc1C1=Nc2ccccc2N=C(c2ccco2)C1	1	+	-20	i	3	-0.9
O=C(O)c1cccc2c1Cc1cc(Cl)ccc1-2	x	x	x	x	-2	x
COc1ccc(CCn2c(=O)[nH]c3cc(C(=O)NCCc4ccccc4)ccc3c2=O)cc1OC	3.0*	i	-2	i	x	0.045
COc1ccc(CNC(=O)c2ccc(S(=O)(=O)NCc3ccco3)cc2)cc1	x	x	x	x	-5	x
CCOC(=O)c1csc(NC(=O)c2cc(=O)c3ccccc3o2)n1	1	i	-9	i	-3	-0.5
COc1ccc(C2=NS(=O)(=O)N(C)C(C(=O)NCc3ccccn3)=C2)cc1OC	x	x	x	x	5	x
COc1ccc(/C=N/c2oc(C)c(C)c2C#N)c(OC)c1	0	+	-12	i	-9	1.2
Nc1c(C(=O)OCC2CCCO2)c2nc3ccccc3nc2n1-c1ccc2c(c1)OCCO2 (configuration not stated)	-2	i	-19	i	5	-1.2
N#Cc1cc2ccccc2nc1SCC(=O)Nc1ccccc1N1CCOCC1	0	+	1	x	1	0.37
CCCN1C(=O)/C(=C\C=C2/Sc3ccccc3N2CC)SC1=S	1	i	-4	u	x	-0.94
O=C(N/C(=C\c1ccccc1)C(=O)N1CCOCC1)c1cccc(Br)c1	x	x	x	x	4	x
Cc1cccc(NS(=O)(=O)c2ccc(C)c(C(=O)N(C)C3CCN(C)CC3)c2)c1	x	x	x	x	2	x
